In series [1] the test system is Plasma. As to the kind of experiment: Half life in healthy human plasma assessed as metabolite BAY 78-1789 Half life at 40 mg, po administered as two 20 mg immediate release tablets daily for 3 days during 10 hrs overnight fasting state measured after 1 day. The format is ADME, organism-based. The conditions noted are these: in vivo, 24 h. In a few lines: (§1)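 Healthy Caucasian males took tablets once daily for 3 days with 240 ml water after a 10-h fast. Heparinised blood was drawn predose and at 0.25–14 h after the first and last doses. Plasma parent drug and metabolites M1–M3 were measured by LC/MS-MS (MRM, deuterated internal standard). Noncompartmental analysis gave Cmax observed, t1/2 = 0.693/kel and MRT = AUMC/AUC. Values are geometric means.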

In series [2] the test system is Plasma. As to the kind of experiment: Half life in healthy human plasma assessed as metabolite BAY 78-1789 Half life at 40 mg, po administered as two 20 mg immediate release tablets daily for 3 days during 10 hrs overnight fasting state measured after 3 day. In kind it is ADME, organism-based. The conditions noted are these: in vivo, 72 h. Summed up:
as §1

In series [3] the test system is Plasma. As to the kind of experiment: Ratio of AUC (0 to infinity) for metabolite BAY 78-1789 to AUC (0 to infinity) for compound in healthy human plasma at 80 mg, po administered as single dose for 3 days measured after 3 days. In kind it is ADME, organism-based. Particulars: in vivo, 72 h. Summed up: (§2)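 Healthy Caucasian men (8 active, 4 placebo per dose) dosed with tablets daily for 3 days after 10-h fast. Plasma sampled 0.25–14 h after first and last doses. Parent and metabolites M1–M3 measured by LC/MS-MS (200 µl plasma). Metabolic ratio is metabolite AUC0-∞ divided by parent AUC0-∞ (log-linear trapezoidal, extrapolated by last concentration/kel). First vs third dose compared by paired t test.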

The subject of series [4] is Plasma. The series can be described thus: Cmax in healthy human plasma assessed as metabolite BAY 78-1789 Cmax at 80 mg, po administered as four 20 mg immediate release tablets daily for 3 days during 10 hrs overnight fasting state measured after 3 day. In kind it is ADME, organism-based. Also noted: dose 80 mg, route oral. The conditions noted are these: in vivo, 72 h. Summed up:
as §1

Series [5] relates to Plasma. As to the kind of experiment: Ratio of AUC (0 to infinity) for metabolite BAY 78-1789 to AUC (0 to infinity) for compound in healthy human plasma at 40 mg, po administered as single dose for 3 days measured after 1 day. In kind it is ADME, organism-based. Particulars: in vivo, 24 h. In a few lines: as §2
In series [6] the test system is Plasmodium falciparum. As to the kind of experiment: Antimalarial activity against Plasmodium falciparum K1 in human plasma assessed as inhibition of hypoxanthine uptake by intraerythrocytic malaria parasites by hypoxanthine incorporation assay. The format is functional, organism-based. Summed up: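 K1 or TM90-C2A parasites were sorbitol-synchronized and cultured in RPMI 1640. Drug was diluted in drug-free human serum (0.04–40 ng/ml) or subject plasma was diluted twofold (8–8,192). Parasites were added at 2% hematocrit, 1% parasitemia (>95% rings), and [3H]hypoxanthine uptake was measured over 48 h. IC50 or ID50 came from concentration or dilution-response curves. Equivalent concentration = ID50 × IC50.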

Series [7] deals with Plasma. The series can be described thus: Tmax in healthy human plasma assessed as metabolite BAY 78-1789 Tmax at 80 mg, po administered as four 20 mg immediate release tablets daily for 3 days during 10 hrs overnight fasting state measured after 3 day. In kind it is ADME, organism-based. The conditions noted are these: in vivo, 72 h. In a few lines:
(§3)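 Healthy Caucasian men (8 active, 4 placebo per dose) dosed with tablets daily for 3 days after 10-h fast. Lithium-heparin plasma sampled predose and 0.25–14 h after day-1 and day-3 doses, stored frozen. Parent and M1–M3 quantified by LC/MS-MS in positive-ion MRM. Tmax taken directly from observed individual data.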

Series [8] relates to Plasma. As to the kind of experiment: AUC in healthy human plasma assessed as metabolite BAY 78-1789 AUC at 80 mg, po administered as four 20 mg immediate release tablets daily for 3 days during 10 hrs overnight fasting state measured after 1 day. In kind it is ADME, organism-based. Further details: dose 80 mg, time < 10 hr, route oral. The conditions noted are these: in vivo. Summed up:
(§4)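 Healthy Caucasian male volunteers took 40 mg (two 20-mg IR tablets) or 80 mg (four tablets) orally once daily for 3 days, with 240 ml water after a 10-h fast. Plasma was sampled predose to 14 h after the first and last doses. M1/M2/M3 were quantified by LC/MS-MS MRM against a D4-labelled internal standard. Cmax was read from observed data and AUC by log-linear trapezoidal rule, noncompartmental, geometric means.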

Series [9] deals with Plasma. The series can be described thus: Tmax in healthy human plasma assessed as metabolite BAY 78-1789 Tmax at 40 mg, po administered as two 20 mg immediate release tablets daily for 3 days during 10 hrs overnight fasting state measured after 3 day. In kind it is ADME, organism-based. The conditions noted are these: in vivo, 72 h. Summed up:
as §3

Series [10] concerns Plasma. The series can be described thus: Half life in healthy human plasma assessed as metabolite BAY 78-1789 Half life at 80 mg, po administered as four 20 mg immediate release tablets daily for 3 days during 10 hrs overnight fasting state measured after 3 day. The format is ADME, organism-based. The conditions noted are these: in vivo, 72 h. Summed up:
as §1

In series [11] the test system is Plasma. As to the kind of experiment: AUC in healthy human plasma assessed as metabolite BAY 78-1789 AUC at 40 mg, po administered as two 20 mg immediate release tablets daily for 3 days during 10 hrs overnight fasting state measured after 3 day. The format is ADME, organism-based. Also noted: time < 10 hr, dose 40 mg, route oral. Particulars: in vivo. Summed up:
as §4

Series [12] has as its system Plasma. The series can be described thus: AUC in healthy human plasma assessed as metabolite BAY 78-1789 AUC at 80 mg, po administered as four 20 mg immediate release tablets daily for 3 days during 10 hrs overnight fasting state measured after 3 day. The format is ADME, organism-based. Also noted: dose 80 mg, time < 10 hr, route oral. The conditions noted are these: in vivo. Summed up:
as §4

For series [13], the system named is Plasma. As to the kind of experiment: Tmax in healthy human plasma assessed as metabolite BAY 78-1789 Tmax at 80 mg, po administered as four 20 mg immediate release tablets daily for 3 days during 10 hrs overnight fasting state measured after 1 day. Particulars: in vivo, 24 h. The format is ADME, organism-based. In a few lines: as §3
Series [14] concerns Plasma. The series can be described thus: Half life in healthy human plasma assessed as metabolite BAY 78-1789 Half life at 80 mg, po administered as four 20 mg immediate release tablets daily for 3 days during 10 hrs overnight fasting state measured after 1 day. The format is ADME, organism-based. The conditions noted are these: in vivo. In a few lines:
as §1

Series [15] concerns Plasma. The series can be described thus: Cmax in healthy human plasma assessed as metabolite BAY 78-1789 Cmax at 80 mg, po administered as four 20 mg immediate release tablets daily for 3 days during 10 hrs overnight fasting state measured after 1 day. In kind it is ADME, organism-based. Also noted: dose 80 mg, route oral. The conditions noted are these: in vivo, 24 h. Summed up: as §1

The subject of series [16] is Plasma. As to the kind of experiment: Half-life in healthy human plasma assessed as metabolite BAY 78-1789 half-life at 80 mg, po administered as single ascending doses during 10 hrs overnight fasting state. Particulars: in vivo. In kind it is ADME, organism-based. In a few lines:
(§5)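 Healthy Caucasian male volunteers, single oral dose with 240 ml water after a 10-h overnight fast. Heparinised venous blood was drawn predose and at 0.25–14 h. Plasma was stored frozen. Parent drug and metabolites M1–M3 were measured by LC/MS-MS (MRM, deuterated internal standard). Noncompartmental analysis gave Cmax observed, t1/2 = 0.693/kel (terminal regression) and MRT = AUMC/AUC. Values are geometric means.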

The test system of series [17] is Plasma. As to the kind of experiment: Ratio of AUC (0 to infinity) for metabolite BAY 78-1789 to AUC (0 to infinity) for compound in healthy human plasma at 40 mg, po administered as single dose for 3 days measured after 3 days. In kind it is ADME, organism-based. Particulars: in vivo, 72 h. In a few lines:
as §2

Series [18] has as its system Plasma. The series can be described thus: Ratio of AUC (0 to infinity) for metabolite BAY 78-1789 to AUC (0 to infinity) for compound in healthy human plasma at 80 mg, po administered as single dose for 3 days measured after 1 day. The format is ADME, organism-based. Particulars: in vivo, 24 h. In a few lines: as §2
Series [19] relates to Plasma. The series can be described thus: AUC in healthy human plasma assessed as metabolite BAY 78-1789 AUC at 40 mg, po administered as two 20 mg immediate release tablets daily for 3 days during 10 hrs overnight fasting state measured after 1 day. Particulars: in vivo. Further details: time < 10 hr, dose 40 mg, route oral. In kind it is ADME, organism-based. Summed up: as §4

Series [20] concerns Plasma. As to the kind of experiment: Cmax in healthy human plasma assessed as metabolite BAY 78-1789 Cmax at 40 mg, po administered as two 20 mg immediate release tablets daily for 3 days during 10 hrs overnight fasting state measured after 3 day. The format is ADME, organism-based. Particulars: in vivo, 72 h. Also noted: dose 40 mg, route oral. In a few lines:
as §1

In series [21] the test system is Plasma. As to the kind of experiment: Cmax in healthy human plasma assessed as metabolite BAY 78-1789 Cmax at 40 mg, po administered as two 20 mg immediate release tablets daily for 3 days during 10 hrs overnight fasting state measured after 1 day. Particulars: in vivo, 24 h. Also noted: dose 40 mg, route oral. The format is ADME, organism-based. Summed up:
as §1

Series [22] relates to Plasma. As to the kind of experiment: Tmax in healthy human plasma assessed as metabolite BAY 78-1789 Tmax at 40 mg, po administered as two 20 mg immediate release tablets daily for 3 days during 10 hrs overnight fasting state measured after 1 day. The format is ADME, organism-based. The conditions noted are these: in vivo, 24 h. Summed up:
as §3

Series [23] relates to Plasma. The series can be described thus: AUC (0 to infinity) in healthy human plasma assessed as metabolite BAY 78-1789 AUC (0 to infinity) at 80 mg, po administered as single ascending doses during 10 hrs overnight fasting state. The format is ADME, organism-based. Also noted: dose 80 mg, time infinity, route oral. Particulars: in vivo. In a few lines:
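Healthy Caucasian male volunteers, single oral dose of 80 mg as four 20-mg immediate-release tablets, taken with 240 ml water after a 10-h overnight fast. Lithium-heparin venous blood was drawn predose and at 0.25–14 h, and plasma was stored frozen. Metabolites M1/M2/M3 were measured by LC/MS-MS (positive-ion MRM, deuterated internal standard). Noncompartmental analysis, AUC by log-linear trapezoidal rule extrapolated to infinity (Clast/kel), geometric means.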

For series [24], the system named is Plasma. The series can be described thus: Cmax in healthy human plasma assessed as metabolite BAY 78-1789 Cmax at 80 mg, po administered as single ascending doses during 10 hrs overnight fasting state. In kind it is ADME, organism-based. Further details: dose 80 mg, route oral. The conditions noted are these: in vivo. In a few lines: as §5

≈ marks a conversion by molar mass, not a printed value.

Broadly, the Cmax is the maximum level reached in the sampled fluid or tissue. In general, IC50 refers to the midpoint of a concentration-inhibition curve. The term Tmax denotes the time at which the peak concentration occurs. One may read the AUC as concentration integrated over time.

For the compound `C[C@@H]1[C@H](O)C[C@H]2[C@@H](C)[C@H](N3CCS(=O)(=O)CC3)O[C@@H]3O[C@]4(C)CC[C@@H]1[C@]32OO4`, the t1/2 was found to be 1.52 h in [1]; 1.69 h in [2]; 1.86 h in series [10]; 1.83 h in series [14]; 1.59 h in [16]. The Ratio in series [3] is reported as 0.52; in series [5], 0.54; in [17], 0.47; in series [18] it was 0.65. Moreover, the Cmax amounted to 38.2 ng/mL in [4]; 51.9 ng/mL in [15]; 22.5 ng/mL in series [20]; 27.8 ng/mL in [21]; 74.3 ng/mL in series [24]. In addition, the IC50 in series [6] is 2.3 ng/mL (≈ 5.51 nM). Also, the Tmax amounted to 2.5 h in series [7], 2.5 h in [9], 2 h in [13] and 2 h in [22]. Further, the AUC was 213.1 ng·h/mL in [8]; 84.9 ng·h/mL in series [11]; 165.1 ng·h/mL in [12]; 95.9 ng·h/mL in series [19]; 294.8 ng·h/mL in [23].

Source of the values: ChEMBL document CHEMBL1671864, “First assessment in humans of the safety, tolerability, pharmacokinetics, and ex vivo pharmacodynamic antimalarial activity of the new artemisinin derivative artemisone” (Antimicrob Agents Chemother, 2008).
